Assay results as given in ChEMBL document CHEMBL2321816, “Synthesis and antitumor evaluation of arctigenin derivatives based on antiausterity strategy” (Eur J Med Chem, 2013).
Active and inactive are the calls of the source. The calls are words filed in the database; no cut-off is given here.

How the values were obtained:
[1] = system: PANC-1; assay: Cytotoxicity against human PANC1 cells assessed as cell viability after 3 hrs by WST-8 cells; format: functional
Outline: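 PANC-1 cells, 2 × 10⁴/well, grown 24 h in DMEM at 37 °C in 5% CO₂. Cells were PBS-washed and then exposed 24 h to serial dilutions in nutrient-deprived medium or in normal DMEM. After a PBS wash, WST-8 in DMEM was added for 3 h and A450 was read. Viability was taken against blank and control from the mean of three wells. PC50 is the concentration killing 50% of cells preferentially in NDM.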

[2] = species on record: Mus musculus; assay: Toxicity in human Capan1 cells injected BALB/cAJcl-nu-nu mouse assessed as behavior at 50 ug for 6 days in a week upto 28th days treatment started on 15th day tumor injection; format: organism-based; settings: capan-1, 144 h
Outline: (§1)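 Female BALB/cAJcl-nu/nu mice, five weeks old, injected s.c. on the right back with 5 × 10⁶ CAPAN-1 cells in DMEM. At two weeks, mice with tumors around 5 mm were randomized to treatment or vehicle groups. Drug was given from a DMSO stock (10 mg/mL) diluted in saline, 0.2 mL i.p., 6 days/week for 4 weeks. Body weight and tumor size were taken weekly. Tumors were weighed wet at the end.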

[3] = species on record: Mus musculus; assay: Toxicity in human Capan1 cells injected BALB/cAJcl-nu-nu mouse assessed as body weight at 50 ug for 6 days in a week upto 28th days treatment started on 15th day tumor injection; format: organism-based; settings: capan-1, 144 h; outline: as §1
[4] = system: CAPAN-1; assay: Antitumor activity against human Capan1 cells injected into BALB/cAJcl-nu-nu mouse assessed as reduction in tumor weight at 50 ug for 6 days in a week upto 28th days treatment started on 15th day tumor injection; format: functional; outline: as §1

Row | SMILES | PC50 [1] | other results
1 | COc1ccc(C[C@H]2COC(=O)[C@@H]2Cc2ccc(O)c(OCCO)c2)cc1OC | 7.7 µM | 
2 | CCCOc1cc(C[C@H]2C(=O)OC[C@@H]2Cc2ccc(OCC)c(OCCC)c2)ccc1O | 28.6 µM | 
3 | CCCOc1cc(C[C@H]2C(=O)OC[C@@H]2Cc2ccc(OC)c(OCC)c2)ccc1O | 3.54 µM | 
4 | CCOc1cc(C[C@H]2C(=O)OC[C@@H]2Cc2ccc(OC)c(OCC)c2)ccc1O | 0.66 µM | 
5 | CCOc1cc(C[C@H]2C(=O)OC[C@@H]2Cc2ccc(OCC)c(OCC)c2)ccc1O | 0.78 µM | Activity [2]: Non-toxic; Activity [3]: Non-toxic; inhibition [4]: Active
6 | CCOc1ccc(C[C@H]2COC(=O)[C@@H]2Cc2ccc(O)c(OC)c2)cc1OCC | 4.85 µM | 
7 | CCOc1cc(C[C@H]2COC(=O)[C@@H]2Cc2ccc(O)c(OC)c2)ccc1OC | 4.71 µM | 
8 | CCOc1cc(C[C@H]2C(=O)OC[C@@H]2Cc2ccc(OC)c(OC)c2)ccc1O | 3.74 µM | 
9 | CCCOc1cc(C[C@H]2C(=O)OC[C@@H]2Cc2ccc(OC)c(OC)c2)ccc1O | 3.74 µM | 
10 | CCOc1ccc(C[C@H]2COC(=O)[C@@H]2Cc2ccc(O)c(OC)c2)cc1OC | 0.49 µM | 
11 | CCCOc1cc(C[C@H]2C(=O)OC[C@@H]2Cc2ccc(OC)c(OCCC)c2)ccc1O | 13.6 µM | 
12 | CCOc1cc(C[C@H]2C(=O)OC[C@@H]2Cc2ccc(OCC)c(OC)c2)ccc1O | 4.77 µM | 
13 | COc1cc(C[C@H]2C(=O)OC[C@@H]2Cc2ccc(OC)c(OC)c2)ccc1O [ARCTIGENIN] | 0.8 µM | Activity [2]: Non-toxic; Activity [3]: Non-toxic; inhibition [4]: Active
14 | CCCCOc1cc(C[C@H]2C(=O)OC[C@@H]2Cc2ccc(OC)c(OC)c2)ccc1O | 7.14 µM | 
15 | COc1ccc(C[C@H]2COC(=O)[C@@H]2Cc2ccc(O)c(OC(C)C)c2)cc1OC | 4.16 µM | 
16 | CCCCCCOc1cc(C[C@H]2C(=O)OC[C@@H]2Cc2ccc(OC)c(OC)c2)ccc1O | 3.89 µM | 
